Results published in ChEMBL document CHEMBL4689842, “EUbOPEN Chemogenomics Library wave 1” (2021).

Key:
Type in all cases: toxicity, cell-based
[1] = test system: U2OS; test: Incucyte cell viability with U2OS; conditions: human, 10 µM, compound concentration 10 uM; also: filed as whole numbers so only -1 and 0 and 1 occur
[2] = test system: Fibroblast; test: Incucyte cell viability with human fibroblast; conditions: 10 µM, compound concentration 10 uM; also: filed as whole numbers so only -1 and 0 and 1 occur
[3] = test system: U2OS; test: Multiplex assay against U2OS; conditions: human
In short: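 On a CQ1 microscope at 37°C and 5% CO2, live cells were imaged after compound addition. They had been stained at seeding with Hoechst33342, BioTracker Green Microtubule Cytoskeleton Dye, MitoTracker Red and Annexin V Alexa Fluor 680. CellPathfinder machine-learning gating assigned cells to Hoechst high-intensity objects or normal cells, normal cells to healthy, pyknosed or fragmented nuclei, and pyknosed cells to mitotic or apoptotic. Tubulin, mitochondrial-mass and membrane-permeability phenotypes are per cents of healthy-nucleus cells.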

[4] = test system: HEK-293T; test: Incucyte cell viability with HEK293T; conditions: human, 10 µM, compound concentration 10 uM; also: filed as whole numbers so only -1 and 0 and 1 occur
[5] = 0 h, replicate number 1, timepoint 0 hours
[6] = 6 h, replicate number 1, timepoint 6 hours
[7] = 12 h, replicate number 1, timepoint 12 hours
[8] = 18 h, replicate number 1, timepoint 18 hours
[9] = 18 h, replicate number 2, timepoint 18 hours
[10] = 24 h, replicate number 1, timepoint 24 hours
[11] = 12 h, 1 µM, compound concentration 1 uM, replicate 1
[12] = 12 h, 1 µM, compound concentration 1 uM, replicate 2
[13] = 12 h, 10 µM, compound concentration 10 uM, replicate 1
[14] = 12 h, 10 µM, compound concentration 10 uM, replicate 2
[15] = 24 h, 1 µM, compound concentration 1 uM, replicate 1
[16] = 24 h, 1 µM, compound concentration 1 uM, replicate 2
[17] = 24 h, 10 µM, compound concentration 10 uM, replicate 1
[18] = 24 h, 10 µM, compound concentration 10 uM, replicate 2
[19] = 48 h, 1 µM, compound concentration 1 uM, replicate 1
[20] = 48 h, 1 µM, compound concentration 1 uM, replicate 2
[21] = 48 h, 10 µM, compound concentration 10 uM, replicate 1
[22] = 48 h, 10 µM, compound concentration 10 uM, replicate 2

Nc1ccc(C(=O)Nc2cccc(-c3nc(N4CCOCC4)c4oc5ncccc5c4n3)c2)cn1
Growth Rate [1, 5]: 0
Growth Rate [1, 6]: 1
Growth Rate [1, 7]: 0
Growth Rate [1, 8]: 0
Growth Rate [1, 9]: 1
Growth Rate [1, 10]: 0
Growth Rate [2, 5]: 0
Growth Rate [2, 6]: 0
Growth Rate [2, 7]: 0
Growth Rate [2, 8]: 0
Growth Rate [2, 9]: 1
Growth Rate [2, 10]: 0
Population Apoptotic (%) [3, 11]: 42%
Population Fragmented Nuclei (%) [3, 11]: 20%
Population Healthy Nuclei (%) [3, 11]: 64%
Population Hoechst High Intensity Objects (%) [3, 11]: 10%
Population Mitochondria Different-Phenotype (%) [3, 11]: 36%
Population Mitotic Cells (%) [3, 11]: 57%
Population Normal (%) [3, 11]: 89%
Population Pyknosed Nuclei (%) [3, 11]: 15%
Population Tubulin-Different-Phenotype (%) [3, 11]: 54%
Total Cell Count [3, 11]: 215
Population Apoptotic (%) [3, 12]: 9%
Population Healthy Nuclei (%) [3, 12]: 61%
Population Mitochondria Different-Phenotype (%) [3, 12]: 21%
Population Mitotic Cells (%) [3, 12]: 90%
Population Pyknosed Nuclei (%) [3, 12]: 17%
Population Tubulin-Different-Phenotype (%) [3, 12]: 28%
Total Cell Count [3, 12]: 55
Population Apoptotic (%) [3, 13]: 56%
Population Fragmented Nuclei (%) [3, 13]: 57%
Population Healthy Nuclei (%) [3, 13]: 24%
Population Hoechst High Intensity Objects (%) [3, 13]: 21%
Population Mitochondria Different-Phenotype (%) [3, 13]: 83%
Population Mitotic Cells (%) [3, 13]: 43%
Population Normal (%) [3, 13]: 78%
Population Pyknosed Nuclei (%) [3, 13]: 18%
Population Tubulin-Different-Phenotype (%) [3, 13]: 93%
Total Cell Count [3, 13]: 191
Population Apoptotic (%) [3, 14]: 51%
Population Fragmented Nuclei (%) [3, 14]: 62%
Population Healthy Nuclei (%) [3, 14]: 15%
Population Hoechst High Intensity Objects (%) [3, 14]: 19%
Population Mitochondria Different-Phenotype (%) [3, 14]: 76%
Population Mitotic Cells (%) [3, 14]: 48%
Population Normal (%) [3, 14]: 80%
Population Pyknosed Nuclei (%) [3, 14]: 22%
Population Tubulin-Different-Phenotype (%) [3, 14]: 90%
Total Cell Count [3, 14]: 69
Population Apoptotic (%) [3, 15]: 46%
Population Fragmented Nuclei (%) [3, 15]: 16%
Population Healthy Nuclei (%) [3, 15]: 65%
Population Hoechst High Intensity Objects (%) [3, 15]: 7%
Population Mitochondria Different-Phenotype (%) [3, 15]: 31%
Population Mitotic Cells (%) [3, 15]: 53%
Population Normal (%) [3, 15]: 92%
Population Pyknosed Nuclei (%) [3, 15]: 17%
Population Tubulin-Different-Phenotype (%) [3, 15]: 51%
Total Cell Count [3, 15]: 221
Population Apoptotic (%) [3, 16]: 21%
Population Fragmented Nuclei (%) [3, 16]: 28%
Population Healthy Nuclei (%) [3, 16]: 52%
Population Hoechst High Intensity Objects (%) [3, 16]: 5%
Population Mitochondria Different-Phenotype (%) [3, 16]: 42%
Population Mitotic Cells (%) [3, 16]: 78%
Population Normal (%) [3, 16]: 95%
Population Pyknosed Nuclei (%) [3, 16]: 18%
Population Tubulin-Different-Phenotype (%) [3, 16]: 27%
Total Cell Count [3, 16]: 57
Population Apoptotic (%) [3, 17]: 80%
Population Fragmented Nuclei (%) [3, 17]: 59%
Population Healthy Nuclei (%) [3, 17]: 14%
Population Hoechst High Intensity Objects (%) [3, 17]: 23%
Population Mitochondria Different-Phenotype (%) [3, 17]: 88%
Population Mitotic Cells (%) [3, 17]: 19%
Population Normal (%) [3, 17]: 76%
Population Pyknosed Nuclei (%) [3, 17]: 26%
Population Tubulin-Different-Phenotype (%) [3, 17]: 81%
Total Cell Count [3, 17]: 201
Population Apoptotic (%) [3, 18]: 84%
Population Fragmented Nuclei (%) [3, 18]: 60%
Population Healthy Nuclei (%) [3, 18]: 5%
Population Hoechst High Intensity Objects (%) [3, 18]: 19%
Population Mitochondria Different-Phenotype (%) [3, 18]: 100%
Population Mitotic Cells (%) [3, 18]: 15%
Population Normal (%) [3, 18]: 80%
Population Pyknosed Nuclei (%) [3, 18]: 34%
Population Tubulin-Different-Phenotype (%) [3, 18]: 100%
Total Cell Count [3, 18]: 80
Population Apoptotic (%) [3, 19]: 57%
Population Fragmented Nuclei (%) [3, 19]: 18%
Population Healthy Nuclei (%) [3, 19]: 60%
Population Hoechst High Intensity Objects (%) [3, 19]: 9%
Population Mitochondria Different-Phenotype (%) [3, 19]: 28%
Population Mitotic Cells (%) [3, 19]: 42%
Population Normal (%) [3, 19]: 90%
Population Pyknosed Nuclei (%) [3, 19]: 21%
Population Tubulin-Different-Phenotype (%) [3, 19]: 45%
Total Cell Count [3, 19]: 240
Population Apoptotic (%) [3, 20]: 25%
Population Fragmented Nuclei (%) [3, 20]: 28%
Population Healthy Nuclei (%) [3, 20]: 53%
Population Hoechst High Intensity Objects (%) [3, 20]: 7%
Population Mitochondria Different-Phenotype (%) [3, 20]: 22%
Population Mitotic Cells (%) [3, 20]: 75%
Population Normal (%) [3, 20]: 92%
Population Pyknosed Nuclei (%) [3, 20]: 17%
Population Tubulin-Different-Phenotype (%) [3, 20]: 24%
Total Cell Count [3, 20]: 56
Population Fragmented Nuclei (%) [3, 21]: 62%
Population Healthy Nuclei (%) [3, 21]: 5%
Population Hoechst High Intensity Objects (%) [3, 21]: 23%
Population Mitochondria Different-Phenotype (%) [3, 21]: 76%
Population Normal (%) [3, 21]: 76%
Population Pyknosed Nuclei (%) [3, 21]: 31%
Population Tubulin-Different-Phenotype (%) [3, 21]: 66%
Total Cell Count [3, 21]: 244
Population Apoptotic (%) [3, 22]: 91%
Population Fragmented Nuclei (%) [3, 22]: 65%
Population Healthy Nuclei (%) [3, 22]: 8%
Population Hoechst High Intensity Objects (%) [3, 22]: 16%
Population Mitochondria Different-Phenotype (%) [3, 22]: 100%
Population Mitotic Cells (%) [3, 22]: 8%
Population Normal (%) [3, 22]: 83%
Population Pyknosed Nuclei (%) [3, 22]: 26%
Population Tubulin-Different-Phenotype (%) [3, 22]: 100%
Total Cell Count [3, 22]: 98
Growth Rate ([4]; 0 h, replicate number 2, timepoint 0 hours): 0
Growth Rate [4, 6]: 0
Growth Rate [4, 7]: 0
Growth Rate [4, 8]: 0
Growth Rate [4, 10]: 0
